Assay results published in ChEMBL document CHEMBL3588764, “Fluoro-substituted phenylazocarboxamides: Dopaminergic behavior and N-arylating properties for irreversible binding” (Bioorg Med Chem, 2015).

Columns and labels:
D(2) dopamine receptor [1] = molecular target: T1, D(2) dopamine receptor (Homo sapiens, UniProt P14416); experiment: Displacement of [3H]spiperone from human dopamine D2 long receptor expressed in CHO cell membranes
Procedure, shortened: (§1)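 Membranes of CHO cells stably expressing each human receptor; [³H]spiperone final 0.1–0.2 nM (D2long), 0.2 nM (D2short), 0.2–0.4 nM (D3), 0.15–0.35 nM (D4.4), set by K_D. Protein per well 4–6, 1–4, 1–6 and 5–6 µg respectively. EC50 from competition curves by non-linear regression, converted to Ki with Cheng–Prusoff; Ki mean of 3–7 independent experiments in triplicate.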

Homo sapiens [2] = species: Homo sapiens; experiment: Selectivity index, ratio of Ki for human dopamine D2 short receptor to Ki for human dopamine D3 receptor
Procedure, shortened: (§2)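 Ratio of Ki at D2long or D2short to Ki at D3, with both Ki values from [³H]spiperone competition on CHO membranes stably expressing the human receptors.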

D(1A) dopamine receptor = D(1A) dopamine receptor (Homo sapiens, UniProt P21728); experiment: Displacement of [3H]SCH23390 from human dopamine D1 receptor expressed in HEK293 cell membranes
Procedure, shortened: (§3)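 Homogenates from HEK 293 cells transiently transfected (calcium phosphate) with the human receptor gene in pcDNA3.1. [³H]SCH23390 at 0.3–0.7 nM (D1) or 0.4–0.5 nM (D5); [³H]ketanserin at 0.3–0.5 nM (5-HT2A). Competition curves fitted by non-linear regression, EC50 converted to Ki via Cheng–Prusoff.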

Homo sapiens [3] = species: Homo sapiens; experiment: Selectivity index, ratio of Ki for human dopamine D2 long receptor to Ki for human dopamine D3 receptor; procedure, shortened: as §2
D(4) dopamine receptor = molecular target: T2, D(4) dopamine receptor (Homo sapiens, UniProt P21917); experiment: Displacement of [3H]spiperone from human dopamine D4.4 receptor expressed in CHO cell membranes; procedure, shortened: as §1
T2 sequence (P21917 whole entry): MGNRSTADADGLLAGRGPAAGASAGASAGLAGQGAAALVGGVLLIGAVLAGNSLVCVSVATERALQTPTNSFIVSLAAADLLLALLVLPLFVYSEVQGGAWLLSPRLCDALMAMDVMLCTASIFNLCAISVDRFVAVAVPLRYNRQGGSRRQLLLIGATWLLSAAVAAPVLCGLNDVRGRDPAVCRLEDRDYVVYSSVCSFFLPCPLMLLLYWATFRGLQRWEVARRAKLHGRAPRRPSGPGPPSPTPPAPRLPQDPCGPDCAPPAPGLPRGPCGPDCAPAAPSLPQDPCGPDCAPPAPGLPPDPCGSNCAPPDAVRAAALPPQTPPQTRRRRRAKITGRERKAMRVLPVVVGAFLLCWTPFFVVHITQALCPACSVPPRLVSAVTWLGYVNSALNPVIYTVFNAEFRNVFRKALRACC

[4] = Displacement of [3H]prazosin from porcine cerebral cortex alpha1 adrenoceptor; assay type: tissue-based, Sus scrofa
D(3) dopamine receptor [5] = molecular target: T3, D(3) dopamine receptor (Homo sapiens, UniProt P35462); experiment: Displacement of [3H]spiperone from human dopamine D3 receptor expressed in CHO cell membranes; procedure, shortened: as §1
[6] = molecular target: 5-hydroxytryptamine receptor 2A (Homo sapiens, UniProt P28223); experiment: Displacement of [3H]ketanserin from human 5HT2A receptor expressed in HEK293 cell membranes; procedure, shortened: as §3
[7] = Displacement of [3H][…] from porcine cerebral cortex 5HT1A receptor; assay type: tissue-based, Sus scrofa
Procedure, shortened: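 Porcine cerebral cortex homogenates as receptor source; [³H][…] at 0.2–0.33 nM for 5-HT1A. Protein measured by Lowry against bovine serum albumin. Competition curves fitted by non-linear regression, EC50 converted to Ki via Cheng–Prusoff.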

D(2) dopamine receptor [8] = molecular target: T1, D(2) dopamine receptor; experiment: Displacement of [3H]spiperone from human dopamine D2 short receptor expressed in CHO cell membranes; procedure, shortened: as §1
D(1B) dopamine receptor = D(1B) dopamine receptor (Homo sapiens, UniProt P21918); experiment: Displacement of [3H]SCH23390 from human dopamine D5 receptor expressed in HEK293 cell membranes; procedure, shortened: as §3
[9] = system: D(3) dopamine receptor (Homo sapiens), P35462 [L89K]; experiment: Activation of human dopamine D3 receptor L89K mutant expressed in HEK293 cells co-expressing GaqG66Di5- incubated for 120 mins by scintillation counting based myo-[3H]inositol phosphate accumulation assay relative to control; assay type: functional, cell-based
Procedure, shortened: (§4)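 HEK293T cells transiently co-transfected with human D3 (wild type or L89K mutant) plus GαqG66Di5; 24 h later seeded and labelled with myo-[³H]inositol. Next day, compounds in Tris/EDTA/MgCl2/DTT buffer pH 7.4 with 10 mM LiCl for 120 min at 37 °C. Total IP isolated by anion exchange and counted by scintillation; expressed as fold over basal (unstimulated = 1).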

D(3) dopamine receptor [10] = molecular target: T3, D(3) dopamine receptor; experiment: Activation of wild type human dopamine D3 receptor expressed in HEK293 cells co-expressing GaqG66Di5- incubated for 120 mins by scintillation counting based myo-[3H]inositol phosphate accumulation assay; assay type: functional, cell-based
D(3) dopamine receptor [11] = molecular target: T3, D(3) dopamine receptor; experiment: Activation of wild type human dopamine D3 receptor expressed in HEK293 cells co-expressing GaqG66Di5- incubated for 120 mins by scintillation counting based myo-[3H]inositol phosphate accumulation assay relative to quinpirole; assay type: functional, cell-based; procedure, shortened: as §4
D(3) dopamine receptor [12] = molecular target: D(3) dopamine receptor (Homo sapiens, UniProt P35462, L89K); experiment: Activation of human dopamine D3 receptor L89K mutant expressed in HEK293 cells co-expressing GaqG66Di5- incubated for 120 mins by scintillation counting based myo-[3H]inositol phosphate accumulation assay; assay type: functional, cell-based
Chain of D(3) dopamine receptor (Homo sapiens, UniProt P35462, L89K) (P35462 as listed by the source L89K): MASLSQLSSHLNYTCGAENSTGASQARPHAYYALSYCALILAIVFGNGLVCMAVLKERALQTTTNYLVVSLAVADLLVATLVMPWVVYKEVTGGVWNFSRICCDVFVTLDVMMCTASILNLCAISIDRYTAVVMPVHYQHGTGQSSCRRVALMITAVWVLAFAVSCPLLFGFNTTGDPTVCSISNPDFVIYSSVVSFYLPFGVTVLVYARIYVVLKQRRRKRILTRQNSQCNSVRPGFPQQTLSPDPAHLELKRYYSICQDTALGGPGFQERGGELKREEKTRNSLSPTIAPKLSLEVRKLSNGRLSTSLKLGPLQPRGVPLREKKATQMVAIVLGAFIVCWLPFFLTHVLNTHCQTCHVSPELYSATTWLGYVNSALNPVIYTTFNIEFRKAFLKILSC

T1 sequence (P14416 whole entry): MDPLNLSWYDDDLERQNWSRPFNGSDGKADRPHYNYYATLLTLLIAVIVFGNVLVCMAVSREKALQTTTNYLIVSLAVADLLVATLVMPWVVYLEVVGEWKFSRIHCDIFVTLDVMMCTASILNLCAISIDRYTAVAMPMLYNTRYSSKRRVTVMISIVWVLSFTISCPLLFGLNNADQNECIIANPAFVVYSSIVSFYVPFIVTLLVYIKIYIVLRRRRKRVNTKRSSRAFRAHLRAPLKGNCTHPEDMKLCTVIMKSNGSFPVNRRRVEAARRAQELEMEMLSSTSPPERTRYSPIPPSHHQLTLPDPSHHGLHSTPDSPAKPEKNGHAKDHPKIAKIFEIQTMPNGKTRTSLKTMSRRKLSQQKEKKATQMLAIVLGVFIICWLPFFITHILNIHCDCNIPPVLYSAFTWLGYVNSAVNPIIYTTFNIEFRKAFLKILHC
Chain of D(1A) dopamine receptor (P21728 whole entry): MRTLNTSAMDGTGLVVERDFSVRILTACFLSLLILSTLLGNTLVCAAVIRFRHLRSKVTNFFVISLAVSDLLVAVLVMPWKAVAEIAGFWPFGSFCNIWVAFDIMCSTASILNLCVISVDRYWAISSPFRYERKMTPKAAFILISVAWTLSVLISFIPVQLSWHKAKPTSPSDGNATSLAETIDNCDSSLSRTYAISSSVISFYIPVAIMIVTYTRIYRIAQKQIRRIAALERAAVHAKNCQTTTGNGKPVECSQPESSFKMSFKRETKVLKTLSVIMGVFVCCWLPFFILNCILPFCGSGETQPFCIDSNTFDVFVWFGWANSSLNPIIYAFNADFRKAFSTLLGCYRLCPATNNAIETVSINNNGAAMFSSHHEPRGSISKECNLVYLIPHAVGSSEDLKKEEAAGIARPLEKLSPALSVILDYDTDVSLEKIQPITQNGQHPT
Chain of D(3) dopamine receptor (Homo sapiens), P35462 [L89K] (P35462 as listed by the source): as the sequence (P35462 as listed by the source L89K) above
Chain of D(1B) dopamine receptor (P21918 whole entry): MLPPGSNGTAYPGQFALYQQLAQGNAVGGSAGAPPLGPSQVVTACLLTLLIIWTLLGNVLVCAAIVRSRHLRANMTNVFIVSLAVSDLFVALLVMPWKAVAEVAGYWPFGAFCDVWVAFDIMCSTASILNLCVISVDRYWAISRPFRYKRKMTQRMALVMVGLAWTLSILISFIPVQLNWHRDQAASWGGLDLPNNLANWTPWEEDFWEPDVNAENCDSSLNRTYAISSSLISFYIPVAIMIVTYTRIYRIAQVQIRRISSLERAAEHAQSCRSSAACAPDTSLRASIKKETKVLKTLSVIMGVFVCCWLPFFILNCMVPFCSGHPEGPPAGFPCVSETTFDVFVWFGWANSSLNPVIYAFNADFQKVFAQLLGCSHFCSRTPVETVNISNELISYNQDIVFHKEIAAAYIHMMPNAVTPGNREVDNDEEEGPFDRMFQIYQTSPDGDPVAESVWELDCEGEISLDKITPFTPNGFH
Chain of 5-hydroxytryptamine receptor 2A (P28223 whole entry): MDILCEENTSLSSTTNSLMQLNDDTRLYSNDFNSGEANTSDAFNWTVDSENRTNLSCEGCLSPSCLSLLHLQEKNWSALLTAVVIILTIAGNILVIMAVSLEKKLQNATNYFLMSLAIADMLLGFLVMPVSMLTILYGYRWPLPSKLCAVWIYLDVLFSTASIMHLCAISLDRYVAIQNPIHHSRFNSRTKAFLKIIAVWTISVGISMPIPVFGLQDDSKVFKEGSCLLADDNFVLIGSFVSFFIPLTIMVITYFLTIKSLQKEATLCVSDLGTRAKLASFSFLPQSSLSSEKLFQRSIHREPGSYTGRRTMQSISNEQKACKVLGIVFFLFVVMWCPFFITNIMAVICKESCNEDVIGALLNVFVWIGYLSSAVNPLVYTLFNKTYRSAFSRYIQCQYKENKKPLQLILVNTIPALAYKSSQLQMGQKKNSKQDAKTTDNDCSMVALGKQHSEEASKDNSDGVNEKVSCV
T3 sequence (P35462 whole entry): as the sequence (P35462 as listed by the source L89K) above, with S9G, K89L counted along it

Row | Structure (SMILES) | Ki (D(2) dopamine receptor [1]) [nM] | Ratio Ki (Homo sapiens [2]) | Ki (D(1A) dopamine receptor) [nM] | Ratio Ki (Homo sapiens [3]) | Ki (D(4) dopamine receptor) [nM] | Ki [4] [nM] | Ki (D(3) dopamine receptor [5]) [nM] | Ki [6] [nM] | Ki [7] [nM] | Ki (D(2) dopamine receptor [8]) [nM] | Ki (D(1B) dopamine receptor) [nM] | Efficacy [9] [%] | EC50 (D(3) dopamine receptor [10]) [nM] | Efficacy (D(3) dopamine receptor [11]) [%] | EC50 (D(3) dopamine receptor [12]) [nM]
1 | CCCN(CCNC(=O)/N=N/c1cc(F)c(F)c(F)c1)C1Cc2ccccc2C1 | 110 | 0.84 | 2600 | 1.3 | 10 | 900 | 87 | 510 | 3.3 | 73 | 3800 | – | – | – | –
2 | COc1ccccc1N1CCN(CCCCNC(=O)/N=N/c2cc(F)c(F)c(F)c2)CC1 | 6.6 | 6.8 | – | 4.7 | 47 | – | 1.4 | – | – | 9.5 | – | – | – | – | –
3 | CCCN(CCNC(=O)/N=N/c1ccc(F)c(F)c1)C1Cc2ccccc2C1 | 3.9 | 3 | – | 1.4 | 2 | – | 2.8 | – | – | 8.5 | – | – | – | – | –
4 | COc1ccccc1N1CCN(CCCCNC(=O)/N=N/c2ccc(F)c(F)c2)CC1 | 7.5 | 16 | – | 10 | 36 | – | 0.72 | – | – | 12 | – | – | – | – | –
5 | CCCN(CCCCNC(=O)/N=N/c1cc(F)c(F)c(F)c1)C1Cc2ccccc2C1 | 40 | 2.4 | – | 8.2 | 40 | – | 4.9 | – | – | 12 | – | 101 | 11 | 90 | 114
6 | CCCN(CCCCNC(=O)/C=C/c1ccc(F)cc1)C1Cc2ccccc2C1 | 19 | 9.4 | 1300 | 61 | 16 | 120 | 0.31 | 89 | 5 | 2.9 | 2900 | – | – | – | –
7 | CCCN(CCCCNC(=O)/N=N/c1ccc(F)c(F)c1)C1Cc2ccccc2C1 | 25 | 6.5 | – | 13 | 31 | – | 2 | – | – | 13 | – | 77 | 6.1 | 94 | 79
8 | COc1ccccc1N1CCN(CCCCNC(=O)/N=N/c2ccc(F)cc2)CC1 | – | 11 | – | 13 | – | 5.2 | 3 | – | 3.3 | 34 | – | – | – | – | –
9 | CCCN(CCCCNC(=O)/N=N/c1ccc(F)cc1)C1Cc2ccccc2C1 | 23 | 42 | 3300 | 27 | 34 | 170 | 0.85 | 550 | 5.8 | 36 | 7000 | 81 | 2.6 | 84 | 68
10 | CCCN(CCNC(=O)/N=N/c1ccc(F)cc1)C1Cc2ccccc2C1 | 5 | 2.9 | – | 3.6 | 0.99 | – | 1.4 | – | – | 4 | – | – | – | – | –
11 | CCCN(CCNC(=O)/C=C/c1ccc(F)cc1)C1Cc2ccccc2C1 | 43 | 0.93 | 2200 | 3.1 | 1.4 | 58 | 14 | 210 | 4.3 | 13 | 11000 | – | – | – | –
